Compound activity from PubChem.
Lung fibro prol – blocks proliferation of human lung fibroblasts | LL 47 human lung fibroblast viability, ATP luminescence; hits give low values | viability, % at 10 µM | 85,000 compounds, 1.1% hits | AID 719;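 active = viability at or below 50% in the single dose screen; inactive = viability above 50%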;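 also: compound exposure lasted 72 h before the ATP readout; 100% = median luminescence of untreated cell-only wells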
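Material: human LL 47 lung fibroblast cells; quantity: 1,150 cells/well; medium: IMEM plus 15% FBS; doses: 0.1% DMSO in all compound wells; timing: overnight attachment after seeding, then 72 h compound exposure at 37 °C; detection: CellTiter-Glo luminescence; measure: % viability of median cell-only signal; controls: cell-only wells, no compound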
bCat KO growth – beta-catenin-lacking colon tumor cell growth suppression. HCT116 beta-catenin knockout viability, CellTiter-Glo, 60 h; hits give low values. viability, % at 10 µM. 140,000 compounds, 1.5% hits. AID 818;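 active = viability at or under a set limit, the compound median less 4 SD, cut at about 6% in these data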;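 also: 0% = Hyamine 1622 control at 20 µM and 100% = untreated cell control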
H69AR growth 86K – growth inhibitors of human H69AR lung tumor cells; H69AR lung tumor viability, ATP luminescence, 72 h; hits give low values; viability, % at 10 µM; 85,000 compounds, 6% hits; AID 598;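 active = viability at or below 40%; inactive = viability above 40%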;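 also: multidrug resistant small cell line overexpressing MRP-1 efflux transporter; 100% = mean luminescence of untreated control wells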
HUVEC inhibit – human endothelial cell proliferation inhibition | AID 648 | viability, % at 10 µM (by protocol) | 86,000 compounds, 1.1% hits | HUVEC proliferation, CellTiter-Glo luminescence, 72 h; hits give low values;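 active = viability at or below 30%; inactive = viability above 30%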;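 also: 100% = median luminescence of DMSO-only cell control wells on each plate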
PTEN del growth – growth suppressors of cells with PTEN tumor suppressor deletion. HCT116 PTEN-null viability, CellTiter-Glo, 60 h; hits give low values. viability, % at 10 µM. 140,000 compounds, 1.2% hits;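 active = viability at or below a set limit, 4 SD under the median of all tested compounds, cut at about 3.7% in these data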;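 also: PTEN knockout HCT116 line with beta catenin targeted HCT116 as companion control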
* = called active by the depositor; . = no result given. Shown is part of a subset that was picked to be rich in hits.

SMILES	Lung fibro prol	bCat KO growth	H69AR growth 86K	HUVEC inhibit	PTEN del growth
Cc1ccc(-n2nc(C)c3c(C(=O)OCC(=O)N(C)C4CCS(=O)(=O)C4)cc(-c4ccccc4)nc32)cc1 (stereo unspecified)	.	73	.	.	67
COc1ccc(N2CC(NC(=O)NCC(C)C)CC2=O)cc1 (stereo unspecified)	.	99	.	.	94
CCC(C)(C)C1CCc2c(sc(NC(=O)c3cccs3)c2C(N)=O)C1 (stereo unspecified)	88	90	81	93	87
CCOC(=O)c1c(C)[nH]c(C(=O)CN2C(=O)NC(CC)(c3ccccc3)C2=O)c1C (stereo unspecified)	94	75	37*	100	62
COP(=O)(OC)c1nc(-c2ccccc2)oc1N1CCOCC1	.	91	.	.	97
Nc1ccccc1Nc1ccccc1	82	72	11*	77	64
CC(C)(C)S(=O)(=O)c1nc2ccccc2s1	98	91	79	90	96
CCCC1OC23CCCCC2C(C#N)(C(=N)O3)C1(C#N)C#N (stereo unspecified)	74	106	22*	83	101
CN1CCN(NC(=S)NC2CCCCC2)CC1	.	92	.	.	91
COC(=O)C1=C(C)NC(C)=C(C(=O)OC)C1c1ccccc1[N+](=O)[O-]	56	1.6*	8.5*	81	1.9*
N#CC1(C#N)COC23CCCCC2C1(C#N)C(=N)O3 (stereo unspecified)	66	96	8.2*	78	102
COC(=O)c1c(NC(=O)c2ccccc2)sc2c1CC(C)(C)OC2	99	88	36*	97	90
CCOc1ccc2ccccc2c1/C=N/NC(=O)CNC(=O)Cc1ccccc1	.	94	.	.	99
CCOc1ccccc1NC(=O)c1cccc(NC(=O)c2ccco2)c1	60	103	25*	58	98
Cc1c(C(=O)Oc2cccc3ccccc23)cnn1-c1ccccc1	.	86	.	.	88
CCOC(=O)Cc1c(C)nc2c(-c3ccc(OC)cc3)c(C)nn2c1C	77	81	23*	71	90
CCCCN(C)S(=O)(=O)c1ccc(C(=O)Nc2nnc(CSC)o2)cc1	.	23	.	.	22
Cc1ccc(C(=O)Nc2onc(C)c2C#N)cc1	.	92	.	.	98
COc1ccc(-c2nc3cnccn3c2Nc2ccc3c(c2)OCO3)cc1	84	70	24*	78	64
CCc1nnc2n1N=C(c1ccc(-c3ccc(Cl)cc3Cl)o1)CS2	95	.	84	97	.
N#Cc1ccsc1NC(=O)COC(=O)c1cc2ccccc2cc1O	.	90	.	.	91
COc1cc(COCC(O)CN2CCN(CCN3C(=O)c4cccc5cccc(c45)C3=O)CC2)cc(OC)c1OC (stereo unspecified)	.	29	.	.	32
O=C(Nc1ccccc1)Nc1cc(Cl)cc(Cl)c1	54	2.0*	1.8*	28*	2.2*
Cn1c(=O)oc2cc(S(=O)(=O)N3CCN(c4cccc(Cl)c4)CC3)ccc21	82	82	24*	63	76
COc1cccc(N(C(=O)c2cnccn2)C(C(=O)NC2CCCCC2)c2ccc(Cl)cc2)c1 (stereo unspecified)	93	92	93	91	94
SMILES	Lung fibro prol	bCat KO growth	H69AR growth 86K	HUVEC inhibit	PTEN del growth
CCC1Oc2ccc(C)cc2N(CC(=O)N(Cc2ccc3c(c2)OCO3)CC2CCCO2)C1=O (stereo unspecified)	104	79	50	96	70
CN(C)S(=O)(=O)c1ccc(C(=O)Nc2nnc(-c3ccc4c(c3)CCCC4)o2)cc1	71	15	28*	40	15
Cc1ccc2cccc(Oc3ncnc4scc(-c5ccc(Cl)cc5)c34)c2n1	.	63	.	.	60
CC1CN(Cc2ccccc2)c2ccccc2NC1=S (stereo unspecified)	.	80	.	.	82
O=C(CN(Cc1ccccc1)C(=O)CSc1nnc(COc2ccccc2)o1)NC1CCCC1	97	70	73	94	71
COC(=O)c1ccc2c(=O)n(CCCN3CCOCC3)c(=S)[nH]c2c1	97	96	86	95	86
Cc1nc(NCc2ccco2)c2c3c(sc2n1)CCC3	62	59	47	21*	60
Cc1nn(C)c(C)c1NC(=O)CSc1nc(C2CC2)nc2c1cnn2-c1ccccc1	43*	1.3*	79	96	1.2*
COc1ccc(N=C2C(=O)N3c4c(cccc42)C(C)=CC3(C)C)cc1	.	16	.	.	17
O=C(c1cn(-c2ccccc2)nc1-c1cccs1)N(CCO)Cc1ccccc1	96	47	23*	75	39
CN(C)S(=O)(=O)c1ccc2nc(NC(=O)c3cccnc3)sc2c1	96	93	89	86	92
Cc1cc(C)nc(SCC(=O)N/N=C\C(Br)=C\c2ccccc2)n1	.	62	.	.	66
O=C(Nc1ccc(S(=O)(=O)N2CCCCC2)cc1)c1ccc(CN2CCOCC2)cc1	69	5.9*	61	67	10
O=C(CCC1CCCCC1)Nc1ccccc1O	116	97	95	107	94
COCCN(C(=O)CCl)C(C(=O)NC1CCCCC1)c1ccccc1C (stereo unspecified)	.	5.2*	.	.	3.2*
COc1ccc(OCCSc2nnc(C)n2-c2ccccc2)cc1	100	79	32*	86	96
Cc1ccc(-c2onc3ccc(C=O)cc23)cc1	91	25	33*	57	36
Cc1nc2c(c(C)c1C#N)C(=O)c1ccccc1-2	.	86	.	.	91
O=C(CSc1nnc(-c2ccco2)c(-c2ccco2)n1)Nc1ccccc1	95	90	71	95	95
COc1ccc(-c2nnc(CSc3nc4ccccc4c(=O)n3C)o2)cc1OC	95	71	60	81	73
O=C(Nc1ccc([N+](=O)[O-])cc1)C1CC1(c1ccccc1)c1ccccc1 (stereo unspecified)	.	73	.	.	66
Cc1ccc(O)c(NC(=O)CCC2CCCCC2)c1	102	98	27*	93	87
Fc1cccc2sc(Nc3nnc(-c4ccccc4)o3)nc12	56	24	57	6.8*	17
Cn1cccc1/C=N/NC(=O)c1ccn[nH]1	.	87	.	.	87
COc1cccc(C(=O)NCC2CCN(c3ccc(S(=O)(=O)N4CCOCC4)cc3)CC2)c1	92	81	30*	86	78
SMILES	Lung fibro prol	bCat KO growth	H69AR growth 86K	HUVEC inhibit	PTEN del growth
N#C/C(=C1\C(=O)Nc2c(Cl)cc(Cl)cc21)c1nnc2n1CCCCC2	99	92	36*	85	90
Cn1c(=O)c2c(SCC(=O)N3CCCc4ccccc43)nc(CC(C)(C)C)nc2n(C)c1=O	80	4.8*	30*	89	4
Cn1c(=O)[nH]c(=O)c2c1nc(N1CCOCC1)n2CCN1CCOCC1	107	88	90	103	88
Clc1ccc2nc(N3CCNCC3)nc(-c3ccccc3)c2c1	2.4*	1.2*	0.8*	4.3*	1.3*
CCc1ccc2[nH]c(=O)c(CN(Cc3ccccc3)Cc3nnnn3Cc3ccco3)cc2c1	92	79	21*	82	62
COc1ccc(-c2cc(-c3ccc(F)cc3)nc(N3CCN(C)CC3)n2)cc1	.	3.3*	47	70	3.4*
Cc1cc2cc(CN(Cc3ccco3)C(=O)NCc3ccccc3)c(=O)[nH]c2cc1C	95	92	77	97	88
